For 8 compounds, inhibition in vivo and MIC results are on record in ChEMBL document CHEMBL1121818, “Some reactions of 1,4-dihydropyridines with organic azides. Synthesis of 2,7-diazabicyclo[4.1.0]hept-3-enes with analgesic and antiprotozoal activity” (1981).

Common to all, as to format: functional
Assay [1] deals with Mus musculus. The experiment in a line: Analgesic activity was measured on phenylquinone writhing in mice at 128 mg/kg subcutaneous dose. The following applies: sc. A digest of the protocol:
(§1)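 Male Swiss albino mice, 18-22 g, five per group. Compound suspended in physiological saline with Tween 80 and given sc. 30 min later, 0.03% phenyl-p-benzoquinone given ip at 0.1 mL/10 g body weight. Total writhes per animal counted against a vehicle-treated control group. % change = (writhes treated/writhes control) × 100 − 100.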

Assay [2] relates to Trichomonas vaginalis. Briefly: Compound was measured as concentration of compound required for 90% growth inhibition of Trichomonas vaginalis. A digest of the protocol: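 Tube dilution in modified TYM basal medium, with compound added in µg/mL of medium. Inoculum 1 × 10^5/mL T. vaginalis trophozoites pre-grown 48 h in the same medium. Incubated 24 and 48 h at 35 °C. Aliquots diluted in saline with 1% formaldehyde and counted in a Speirs-Levy chamber. MIC is the lowest concentration giving 90% growth inhibition.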

Assay [3] relates to Mus musculus. The experiment in a line: Analgesic activity was measured on phenylquinone writhing in mice at 64 mg/kg subcutaneous dose. The following applies: sc. A digest of the protocol:
as §1
A general note: In writhing tests, fewer writhes than in controls are read as antinociception.

Assay [4] relates to Mus musculus. The experiment in a line: Analgesic activity was measured of phenylquinone writhing in mice at 8 mg/kg subcutaneous dose. The following applies: sc. In a few lines:
as §1

The test system of assay [5] is Mus musculus. The experiment in a line: Analgesic activity was measured of phenylquinone writhing in mice at 16 mg/kg subcutaneous dose. The following applies: sc. In a few lines:
as §1

Assay [6] deals with Mus musculus. The experiment in a line: Analgesic activity was measured of phenylquinone writhing in mice at 4 mg/kg subcutaneous dose. The following applies: sc. A digest of the protocol: as §1
For assay [7], the system named is Mus musculus. Briefly: Analgesic activity was measured of phenylquinone writhing in mice at 64 mg/kg subcutaneous dose. The following applies: sc. A digest of the protocol:
as §1

For assay [8], the system named is Mus musculus. Briefly: Analgesic activity was measured of phenylquinone writhing in mice at 32 mg/kg subcutaneous dose. The following applies: sc. In a few lines:
as §1

For assay [9], the system named is Mus musculus. Briefly: Analgesic activity was measured on phenylquinone writhing in mice at 50 mg/kg subcutaneous dose. The following applies: sc. A digest of the protocol:
as §1

For assay [10], the system named is Mus musculus. Briefly: Analgesic activity was measured on phenylquinone writhing in mice at 56 mg/kg subcutaneous dose. The following applies: sc. A digest of the protocol: as §1

Molecules are shown by their SMILES.

What is called inhibition in vivo is the drop in the measured response relative to a control, in per cent. In turn, `O=S(=O)(c1ccccc1)N1[C@@H]2CC=CN[C@@H]21` (stereo partly drawn) returned an inhibition in vivo at 128 mg/kg in assay [1] of 47%.
As a reminder, the MIC is the lowest concentration found to suppress growth. Compound `CC(=O)Nc1ccc(S(=O)(=O)N2[C@@H]3CC=CN(C)[C@@H]32)cc1` (stereo partly drawn) registered an inhibition in vivo at 128 mg/kg in assay [1] of 95%. This compound showed a minimum inhibitory concentration (MIC) in assay [2] of less than 10 µg/mL.
In assay [1], `CN1C=CC[C@@H]2[C@H]1N2S(C)(=O)=O` (stereo partly drawn) returned an inhibition in vivo at 128 mg/kg of 50%. This compound also displayed an MIC in [2] of less than 10 µg/mL.
`CN1C=CC[C@@H]2[C@H]1N2C#N` gave an MIC in assay [2] of less than 10 µg/mL. The compound also had an inhibition in vivo at 64 mg/kg in assay [3] of 86%.
In [4], `CN1C=CC[C@@H]2[C@H]1N2S(=O)(=O)c1ccc(N)cc1` (stereo partly drawn) came in with an inhibition in vivo at 8 mg/kg of 40%. Besides, the inhibition in vivo at 128 mg/kg in [1] is 97%. The MIC in assay [2] is less than 10 µg/mL. Also, in assay [5], the inhibition in vivo at 16 mg/kg was found to be 45%. The same compound registered an inhibition in vivo at 4 mg/kg in assay [6] of 23%. In addition, the inhibition in vivo at 64 mg/kg in assay [7] was 78%. Also, 32 mg/kg produced 69% inhibition in vivo in [8].
In the case of `CN1C=CC[C@@H]2[C@H]1N2S(=O)(=O)c1ccccc1` (stereo partly drawn), the MIC in [2] was less than 10 µg/mL. Besides, testing at 64 mg/kg in assay [3] gave an inhibition in vivo of 92%.
The compound `CC(=O)Oc1ccccc1C(=O)O` [ASPIRIN] showed an inhibition in vivo at 50 mg/kg in assay [9] of 50%.
Take `CCC(=O)O[C@](Cc1ccccc1)(c1ccccc1)[C@H](C)CN(C)C` [PROPOXYPHENE]: at 56 mg/kg the inhibition in vivo in assay [10] was 50%.
